Assay [1] concerns the target Proto-oncogene tyrosine-protein kinase Src (Homo sapiens) (UniProt P12931). The experiment in a line: Inhibition of SRC at 10 uM.
Assay [2] concerns the target Insulin receptor (Homo sapiens) (UniProt P06213). Description: Inhibition of INSR at 10 uM.
Assay [3] addresses Serine/threonine-protein kinase PLK1 (Homo sapiens) (UniProt P53350). Description: Inhibition of PLK1 at 10 uM.
The target of assay [4] is BDNF/NT-3 growth factors receptor (Homo sapiens) (UniProt Q16620). Description: Inhibition of TRKB at 10 uM.
In assay [5] the target is Tyrosine-protein kinase receptor UFO (Homo sapiens) (UniProt P30530). Description: Inhibition of AXL at 10 uM.
The target of assay [6] is Serine/threonine-protein kinase N1 (Homo sapiens) (UniProt Q16512). Description: Inhibition of PRK1 at 10 uM.
Assay [7] deals with T1, Serine/threonine-protein kinase PLK4 (Homo sapiens) (UniProt O00444).
T1 sequence (whole entry): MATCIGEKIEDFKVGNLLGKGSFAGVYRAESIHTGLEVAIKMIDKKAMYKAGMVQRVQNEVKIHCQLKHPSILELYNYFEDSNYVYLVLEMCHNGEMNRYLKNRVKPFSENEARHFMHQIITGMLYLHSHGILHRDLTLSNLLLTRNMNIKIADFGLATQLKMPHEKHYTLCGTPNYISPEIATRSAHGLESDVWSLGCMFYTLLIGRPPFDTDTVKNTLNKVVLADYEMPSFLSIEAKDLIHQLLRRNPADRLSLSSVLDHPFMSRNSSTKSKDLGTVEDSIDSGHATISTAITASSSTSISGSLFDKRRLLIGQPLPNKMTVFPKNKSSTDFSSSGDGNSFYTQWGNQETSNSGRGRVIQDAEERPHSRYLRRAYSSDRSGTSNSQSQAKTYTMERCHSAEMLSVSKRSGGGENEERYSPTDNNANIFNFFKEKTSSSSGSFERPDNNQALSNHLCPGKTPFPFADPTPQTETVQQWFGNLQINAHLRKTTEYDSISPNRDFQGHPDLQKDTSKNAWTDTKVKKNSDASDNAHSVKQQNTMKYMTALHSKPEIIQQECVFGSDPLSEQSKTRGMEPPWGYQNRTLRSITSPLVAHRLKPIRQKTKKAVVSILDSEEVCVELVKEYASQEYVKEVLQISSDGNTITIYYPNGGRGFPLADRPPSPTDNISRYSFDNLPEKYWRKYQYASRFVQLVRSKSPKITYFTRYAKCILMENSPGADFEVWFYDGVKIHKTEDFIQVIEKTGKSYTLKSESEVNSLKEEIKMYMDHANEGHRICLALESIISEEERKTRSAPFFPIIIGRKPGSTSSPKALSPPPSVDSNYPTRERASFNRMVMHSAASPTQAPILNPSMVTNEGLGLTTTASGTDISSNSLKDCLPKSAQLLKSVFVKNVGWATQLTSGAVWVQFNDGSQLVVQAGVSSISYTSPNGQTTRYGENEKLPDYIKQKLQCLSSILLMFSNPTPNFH
Description: Inhibition of SAK at 10 uM.

The target in assay [8] is Insulin-like growth factor 1 receptor (Homo sapiens) (UniProt P08069). Description: Inhibition of IGF1R at 10 uM.
Assay [9] addresses Hepatocyte growth factor receptor (Homo sapiens) (UniProt P08581). The experiment in a line: Inhibition of MET at 10 uM.
Assay [10] concerns the target Casein kinase II subunit alpha (Homo sapiens) (UniProt P68400). The experiment in a line: Inhibition of CK2alpha1 at 10 uM.
For assay [11], the target named is RAC-alpha serine/threonine-protein kinase (Homo sapiens) (UniProt P31749). The experiment in a line: Inhibition of AKT1 at 10 uM.
The target in assay [12] is T2, NUAK family SNF1-like kinase 1 (Homo sapiens) (UniProt O60285).
T2 sequence (whole entry): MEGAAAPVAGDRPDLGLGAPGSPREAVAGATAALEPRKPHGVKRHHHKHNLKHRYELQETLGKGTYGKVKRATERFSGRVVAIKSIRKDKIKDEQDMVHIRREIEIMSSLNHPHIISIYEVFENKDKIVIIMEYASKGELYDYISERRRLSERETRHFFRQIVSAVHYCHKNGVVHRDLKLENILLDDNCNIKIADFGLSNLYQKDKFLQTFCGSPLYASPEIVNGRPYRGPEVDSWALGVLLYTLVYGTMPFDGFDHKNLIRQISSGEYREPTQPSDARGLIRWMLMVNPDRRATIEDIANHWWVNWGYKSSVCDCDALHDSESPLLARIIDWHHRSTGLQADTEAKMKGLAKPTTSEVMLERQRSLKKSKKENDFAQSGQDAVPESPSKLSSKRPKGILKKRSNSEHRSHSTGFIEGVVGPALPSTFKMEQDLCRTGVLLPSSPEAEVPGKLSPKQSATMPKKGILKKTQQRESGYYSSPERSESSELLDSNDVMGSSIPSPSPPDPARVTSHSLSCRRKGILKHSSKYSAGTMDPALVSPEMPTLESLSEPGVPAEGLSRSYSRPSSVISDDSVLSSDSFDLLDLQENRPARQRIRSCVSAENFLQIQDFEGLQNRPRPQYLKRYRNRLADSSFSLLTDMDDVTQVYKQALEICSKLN
The experiment in a line: Inhibition of ARK5 at 10 uM.

Assay [13] has as its system Serine/threonine-protein kinase B-raf (Homo sapiens), P15056 [V600E]. Description: Inhibition of B-Raf V600E mutant at 10 uM.
Assay [14] has as its target Focal adhesion kinase 1 (Homo sapiens) (UniProt Q05397). Description: Inhibition of FAK at 10 uM.
Assay [15] addresses Vascular endothelial growth factor receptor 2 (Homo sapiens) (UniProt P35968). The experiment in a line: Inhibition of VGFR2 at 10 uM.
The nature of assay [16]: Inhibition of p38 assessed as rate of ATF-2 phosphorylation at 10 uM by immunosorbent non-radioactive enzyme assay. Put shortly:
(§1)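 p38α MAP kinase ELISA-type (immunosorbent, non-radioactive) assay. Enzyme was incubated with ATP at 100 µM, ATF-2 as substrate, and test compound at 10^-5 to 10^-8 M. Activity was read as the rate of ATF-2 phosphorylation. SB203580 served as the reference inhibitor.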

Assay [17] addresses Aurora kinase B (Homo sapiens) (UniProt Q96GD4). Description: Inhibition of Aurora B at 10 uM.
Assay [18] in a line: Inhibition of p38 assessed as rate of ATF-2 phosphorylation by immunosorbent non-radioactive enzyme assay. In outline: as §1

In ChEMBL document CHEMBL1157789, “Design, synthesis and SAR of phenylamino-substituted 5,11-dihydro-dibenzo[a,d]cyclohepten-10-ones and 11H-dibenzo[b,f]oxepin-10-ones as p38 MAP kinase inhibitors” (Bioorg Med Chem Lett, 2010) one finds inhibition and IC50 data, which are given here for 15 compounds.

Each structure is given as a SMILES string. Calls of active or inactive are those of the source. The rule behind the calls is not given here.

Focal adhesion kinase 1 (Homo sapiens), sequence (Q05397 2-1052 limits assumed): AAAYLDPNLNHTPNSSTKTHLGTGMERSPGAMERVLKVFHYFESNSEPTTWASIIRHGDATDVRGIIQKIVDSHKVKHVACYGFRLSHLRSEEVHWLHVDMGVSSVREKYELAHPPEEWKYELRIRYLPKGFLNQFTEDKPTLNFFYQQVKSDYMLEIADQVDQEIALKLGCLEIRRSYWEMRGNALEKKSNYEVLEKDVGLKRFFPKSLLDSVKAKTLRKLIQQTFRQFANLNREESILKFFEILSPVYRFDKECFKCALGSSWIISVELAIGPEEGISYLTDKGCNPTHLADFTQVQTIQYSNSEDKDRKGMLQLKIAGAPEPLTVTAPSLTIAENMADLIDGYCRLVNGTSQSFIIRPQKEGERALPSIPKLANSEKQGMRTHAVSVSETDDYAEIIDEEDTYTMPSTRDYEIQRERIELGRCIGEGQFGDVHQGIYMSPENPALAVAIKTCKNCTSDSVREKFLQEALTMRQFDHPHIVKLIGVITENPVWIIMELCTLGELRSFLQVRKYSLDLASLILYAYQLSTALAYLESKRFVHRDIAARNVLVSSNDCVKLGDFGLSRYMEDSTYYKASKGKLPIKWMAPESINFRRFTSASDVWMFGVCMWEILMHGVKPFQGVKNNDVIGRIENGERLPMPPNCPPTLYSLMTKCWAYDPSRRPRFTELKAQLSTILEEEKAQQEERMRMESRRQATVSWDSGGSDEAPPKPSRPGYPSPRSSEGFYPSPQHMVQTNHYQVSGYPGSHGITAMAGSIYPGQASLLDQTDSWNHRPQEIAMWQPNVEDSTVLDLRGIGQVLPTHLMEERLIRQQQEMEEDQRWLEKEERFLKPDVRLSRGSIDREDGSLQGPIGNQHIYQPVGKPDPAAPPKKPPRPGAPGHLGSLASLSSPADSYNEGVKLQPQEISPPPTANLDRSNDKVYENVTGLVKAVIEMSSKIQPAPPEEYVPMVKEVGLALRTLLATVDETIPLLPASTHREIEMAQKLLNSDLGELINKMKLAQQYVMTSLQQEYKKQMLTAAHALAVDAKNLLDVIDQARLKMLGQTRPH
Casein kinase II subunit alpha (Homo sapiens), sequence (P68400 whole entry, looked up): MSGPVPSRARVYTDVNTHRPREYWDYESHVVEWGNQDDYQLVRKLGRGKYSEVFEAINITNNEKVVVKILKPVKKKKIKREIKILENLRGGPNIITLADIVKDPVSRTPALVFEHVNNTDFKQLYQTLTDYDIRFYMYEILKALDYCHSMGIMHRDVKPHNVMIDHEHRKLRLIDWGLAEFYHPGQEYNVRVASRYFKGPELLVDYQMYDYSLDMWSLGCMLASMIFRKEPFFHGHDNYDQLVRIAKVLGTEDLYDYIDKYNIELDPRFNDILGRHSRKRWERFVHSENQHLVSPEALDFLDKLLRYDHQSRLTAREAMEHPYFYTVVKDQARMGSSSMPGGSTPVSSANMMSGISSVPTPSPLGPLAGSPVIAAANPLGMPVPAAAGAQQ
Insulin-like growth factor 1 receptor (Homo sapiens), sequence (P08069 31-736 limits assumed): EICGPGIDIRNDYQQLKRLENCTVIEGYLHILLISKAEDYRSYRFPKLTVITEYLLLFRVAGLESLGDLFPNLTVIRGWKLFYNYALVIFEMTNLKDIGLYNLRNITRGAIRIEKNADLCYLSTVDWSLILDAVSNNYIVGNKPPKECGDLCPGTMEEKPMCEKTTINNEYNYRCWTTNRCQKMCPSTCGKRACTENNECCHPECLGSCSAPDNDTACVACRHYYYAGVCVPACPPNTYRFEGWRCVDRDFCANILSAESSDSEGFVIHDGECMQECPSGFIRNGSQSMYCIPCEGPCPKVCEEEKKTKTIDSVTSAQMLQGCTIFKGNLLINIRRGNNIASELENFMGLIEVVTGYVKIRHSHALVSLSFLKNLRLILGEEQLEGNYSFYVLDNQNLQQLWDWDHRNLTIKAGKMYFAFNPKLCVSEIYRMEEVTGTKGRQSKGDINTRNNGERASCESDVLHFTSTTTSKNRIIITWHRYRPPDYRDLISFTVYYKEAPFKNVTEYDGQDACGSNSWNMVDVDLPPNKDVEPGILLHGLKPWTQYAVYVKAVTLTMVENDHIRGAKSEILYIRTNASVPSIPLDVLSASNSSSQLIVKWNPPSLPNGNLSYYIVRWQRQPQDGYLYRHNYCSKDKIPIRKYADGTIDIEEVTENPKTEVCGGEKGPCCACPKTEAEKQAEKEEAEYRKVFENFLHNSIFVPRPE
Insulin-like growth factor 1 receptor (Homo sapiens), sequence (P08069 741-1367 limits assumed): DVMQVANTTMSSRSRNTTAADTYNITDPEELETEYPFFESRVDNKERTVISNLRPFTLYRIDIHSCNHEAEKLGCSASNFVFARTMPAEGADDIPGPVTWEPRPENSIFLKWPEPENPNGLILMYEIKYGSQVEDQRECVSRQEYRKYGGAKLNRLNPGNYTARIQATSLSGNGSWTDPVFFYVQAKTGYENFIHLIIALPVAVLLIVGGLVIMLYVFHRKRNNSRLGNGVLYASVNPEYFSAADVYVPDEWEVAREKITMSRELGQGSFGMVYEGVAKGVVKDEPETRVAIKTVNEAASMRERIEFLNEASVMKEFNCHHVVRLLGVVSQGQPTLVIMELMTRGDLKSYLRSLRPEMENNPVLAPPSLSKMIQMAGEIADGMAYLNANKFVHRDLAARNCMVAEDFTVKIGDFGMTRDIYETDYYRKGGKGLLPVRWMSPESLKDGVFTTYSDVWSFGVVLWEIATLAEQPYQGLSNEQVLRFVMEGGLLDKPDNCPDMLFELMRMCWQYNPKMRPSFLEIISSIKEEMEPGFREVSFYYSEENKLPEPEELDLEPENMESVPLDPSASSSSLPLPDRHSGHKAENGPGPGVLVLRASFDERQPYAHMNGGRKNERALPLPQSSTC
Aurora kinase B (Homo sapiens), sequence (Q96GD4 whole entry): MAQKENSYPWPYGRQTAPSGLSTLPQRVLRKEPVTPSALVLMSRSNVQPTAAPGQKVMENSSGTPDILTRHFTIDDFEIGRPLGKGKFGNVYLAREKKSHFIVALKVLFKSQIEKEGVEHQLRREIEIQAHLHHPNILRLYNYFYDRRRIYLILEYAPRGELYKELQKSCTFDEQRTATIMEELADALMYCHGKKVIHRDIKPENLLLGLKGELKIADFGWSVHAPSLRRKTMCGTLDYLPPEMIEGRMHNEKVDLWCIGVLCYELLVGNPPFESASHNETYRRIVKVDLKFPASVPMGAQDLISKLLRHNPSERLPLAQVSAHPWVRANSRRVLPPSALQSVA
RAC-alpha serine/threonine-protein kinase (Homo sapiens), sequence (P31749 whole entry): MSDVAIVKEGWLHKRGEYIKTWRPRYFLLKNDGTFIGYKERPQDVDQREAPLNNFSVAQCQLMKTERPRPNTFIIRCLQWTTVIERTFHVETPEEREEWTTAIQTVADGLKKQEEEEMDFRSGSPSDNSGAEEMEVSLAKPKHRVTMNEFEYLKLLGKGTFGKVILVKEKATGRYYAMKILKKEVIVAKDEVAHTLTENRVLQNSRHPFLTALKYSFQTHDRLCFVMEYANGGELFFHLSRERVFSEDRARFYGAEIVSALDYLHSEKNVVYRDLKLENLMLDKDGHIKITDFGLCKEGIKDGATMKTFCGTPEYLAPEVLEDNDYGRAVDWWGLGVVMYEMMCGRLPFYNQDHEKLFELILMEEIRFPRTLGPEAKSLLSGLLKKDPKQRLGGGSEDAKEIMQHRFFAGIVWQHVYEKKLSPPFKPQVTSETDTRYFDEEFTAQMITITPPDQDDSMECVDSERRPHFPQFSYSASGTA
BDNF/NT-3 growth factors receptor (Homo sapiens), sequence (Q16620 32-822 limits assumed): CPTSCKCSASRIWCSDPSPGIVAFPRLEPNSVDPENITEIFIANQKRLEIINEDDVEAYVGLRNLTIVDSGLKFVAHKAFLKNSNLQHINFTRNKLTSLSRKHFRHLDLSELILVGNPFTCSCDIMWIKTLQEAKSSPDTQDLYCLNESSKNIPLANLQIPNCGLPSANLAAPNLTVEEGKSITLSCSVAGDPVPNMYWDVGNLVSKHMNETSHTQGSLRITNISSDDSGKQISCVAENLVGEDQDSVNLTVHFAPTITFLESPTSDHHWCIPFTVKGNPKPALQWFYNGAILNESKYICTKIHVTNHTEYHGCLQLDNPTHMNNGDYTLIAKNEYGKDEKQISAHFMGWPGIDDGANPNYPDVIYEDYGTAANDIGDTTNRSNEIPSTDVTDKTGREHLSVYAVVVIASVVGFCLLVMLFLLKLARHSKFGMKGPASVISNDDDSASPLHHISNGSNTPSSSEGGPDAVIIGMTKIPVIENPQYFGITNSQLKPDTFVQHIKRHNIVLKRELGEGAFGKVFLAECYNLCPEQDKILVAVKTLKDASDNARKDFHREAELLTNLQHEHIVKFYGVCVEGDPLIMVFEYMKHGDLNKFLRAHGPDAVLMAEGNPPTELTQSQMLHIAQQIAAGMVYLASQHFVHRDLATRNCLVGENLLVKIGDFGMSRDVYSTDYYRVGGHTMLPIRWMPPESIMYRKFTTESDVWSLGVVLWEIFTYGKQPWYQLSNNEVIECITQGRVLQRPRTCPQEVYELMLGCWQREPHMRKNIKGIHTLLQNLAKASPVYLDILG
Serine/threonine-protein kinase PLK1 (Homo sapiens), sequence (P53350 whole entry): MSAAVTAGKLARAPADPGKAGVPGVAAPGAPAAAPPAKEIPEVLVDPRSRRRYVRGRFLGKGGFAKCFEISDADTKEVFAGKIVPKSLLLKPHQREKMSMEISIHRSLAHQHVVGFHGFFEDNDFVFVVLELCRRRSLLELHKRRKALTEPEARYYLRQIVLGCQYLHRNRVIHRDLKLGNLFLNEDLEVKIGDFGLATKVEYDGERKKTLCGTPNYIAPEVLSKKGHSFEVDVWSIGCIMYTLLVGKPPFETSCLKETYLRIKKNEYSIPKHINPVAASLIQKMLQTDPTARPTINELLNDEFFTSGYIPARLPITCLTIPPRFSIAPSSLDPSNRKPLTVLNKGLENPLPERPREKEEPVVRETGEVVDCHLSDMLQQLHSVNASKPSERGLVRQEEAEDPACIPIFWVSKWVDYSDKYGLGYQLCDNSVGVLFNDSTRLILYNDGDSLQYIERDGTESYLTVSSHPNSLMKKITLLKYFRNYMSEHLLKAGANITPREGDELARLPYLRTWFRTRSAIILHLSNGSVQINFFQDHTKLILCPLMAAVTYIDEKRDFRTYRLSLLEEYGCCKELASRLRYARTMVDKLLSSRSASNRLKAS

Take `O=C1Cc2cc(Nc3ccccc3)ccc2Cc2ccccc21`: the inhibition entry in [1], in [2], in assay [3], in assay [4], in [5] and in [6] was “inactive” each time. The inhibition entry in assay [7], in assay [8], in assay [9], in assay [10], in assay [11] and in assay [12] was “inactive” in each case. Also, the inhibition result in assay [13], in [14], in assay [15] and in assay [17] was “inactive” each time. In addition, the inhibition in [16] came to 47%.
For `O=C1Cc2ccccc2Cc2c(Nc3ccc(F)cc3F)cccc21`, the inhibition in assay [16] is 6%.
On to `O=C1Cc2ccccc2Cc2ccc(Nc3ccc(F)cc3F)cc21`, for which the inhibition in [16] amounted to 44%.
Same read-out and setting: then `O=C1Cc2ccccc2Oc2ccc(Nc3ccccc3)cc21`, with 25%; and `Nc1cc(F)ccc1Nc1ccc2c(c1)C(=O)Cc1ccccc1O2`, with 46%.
On to `Nc1ccccc1Nc1ccc2c(c1)Oc1ccccc1NC2=O`, for which the inhibition result in assay [1], in assay [2], in assay [3], in assay [4], in assay [5] and in assay [6] was “inactive” in each case. For the same compound, the inhibition result in [7], in [8], in [9], in [10], in [11] and in [12] was “inactive” in each case. For the same compound, the inhibition entry in [13], in assay [14], in [15] and in assay [17] was “inactive” throughout. Moreover, the IC50 in [18] stood at 2700 nM.
As for `Nc1cc(F)ccc1Nc1ccc2c(c1)Cc1ccccc1CC2=O`, the inhibition result in assay [1], in assay [2], in assay [3], in assay [4], in assay [5] and in [6] was “inactive” throughout. Besides, the inhibition entry in [7], in assay [8], in [9], in assay [10], in assay [11] and in [12] was “inactive” each time. Further, the inhibition entry in assay [13], in [14], in [15] and in assay [17] was “inactive” in each case. Besides, the IC50 in assay [18] turned out to be 1720 nM.
Turning to `Nc1ccccc1Nc1ccc2c(c1)Cc1ccccc1C(=O)C2`, the inhibition result in assay [1], in assay [2], in [3], in assay [4], in [5] and in [6] was “inactive” throughout. The inhibition entry in assay [7], in [8], in assay [9], in [10], in assay [11] and in [12] was “inactive” throughout. The inhibition result in assay [13], in assay [14], in [15] and in assay [17] was “inactive” each time. Moreover, the IC50 in assay [18] worked out at 1930 nM.
`Nc1ccccc1Nc1ccc2c(c1)C(=O)Cc1ccccc1O2`: in [16], the inhibition turned out to be 36%.
Turning to `Nc1ccccc1Nc1cccc2c1Oc1ccccc1CC2=O`, the inhibition in assay [16] worked out at 37%.
`Nc1cc(F)ccc1Nc1ccc2c(c1)Cc1ccccc1C(=O)C2`: the inhibition entry in assay [1], in assay [2], in assay [3], in assay [4], in assay [5] and in assay [6] was “inactive” throughout. Also, the inhibition result in [7], in [8], in assay [9], in assay [10], in [11] and in [12] was “inactive” throughout. Further, the inhibition entry in [13], in assay [14], in assay [15] and in [17] was “inactive” each time. For the same compound, in assay [18], the half-inhibitory concentration (IC50) came out at 3820 nM.
Take `O=C1Cc2ccccc2Cc2c(Nc3ccccc3)cccc21`: the inhibition in assay [16] worked out at 47%.
For the compound `Nc1ccccc1Nc1ccc2c(c1)Cc1ccccc1CC2=O`, the inhibition entry in assay [1], in assay [2], in assay [3], in assay [4], in assay [5] and in assay [6] was “inactive” in each case. Moreover, the inhibition entry in [7], in assay [8], in assay [9], in [10], in assay [11] and in assay [12] was “inactive” in each case. Moreover, the inhibition entry in [13], in assay [14], in [15] and in assay [17] was “inactive” each time. In addition, the IC50 in [18] stood at 990 nM.
For `O=C1Cc2ccccc2Oc2c(Nc3ccccc3)cccc21`, in assay [16], the inhibition was found to be 32%.
Turning to `O=C1Cc2ccccc2Oc2c(Nc3ccc(F)cc3F)cccc21`, in assay [16], the inhibition turned out to be 12%.
